Measured values: ChEMBL document CHEMBL3526066, “In vitro metabolism of 17-(dimethylaminoethylamino)-17-demethoxygeldanamycin in human liver microsomes” (Drug Metab Dispos, 2011)

Legend:
Liver microsome [1] = test: Drug level in boiled human liver microsomes treated with geldanamycin after 2 hrs; format: ADME
Outline: (§1)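 Substrate (5 µM final) was incubated at 37°C with HLMs (1 mg/ml; boiled HLMs as negative control) in 0.1 M phosphate buffer with 3.3 mM MgCl2 and 1 mM β-NADPH, with or without 5 mM reduced GSH. Aliquots were taken at 1, 5, 10, 15, 30, 45, 60 and 120 min and quenched with ice-cold acetonitrile containing internal standard. Samples were analysed by LC-MS/MS, with values given as percent of the analyte/internal-standard peak area ratio at 1 min.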

Liver microsome [2] = test: Retention time in human liver microsomes treated with 10 uM […] after 2 hrs by liquid chromatography-tandem mass spectrometry; format: ADME
Outline: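 17-DMAG (10 µM initial) was incubated with HLMs (1 mg/ml) in 0.1 M phosphate buffer with 3.3 mM MgCl2 and 1 mM β-NADPH at 37°C for 2 h alongside negative controls, then quenched with ice-cold acetonitrile. Samples were run on a C18 column with a 0.1% formic acid/ammonium formate–acetonitrile gradient (10–90% B in 10 min) using MS full scan, MRM, EPI and MS3 scans.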

Liver microsome [3] = test: Drug level in human liver microsomes treated with 1 uM 17-DMAG by liquid chromatography-tandem mass spectrometry in presence of 10 uM alpha-naphthoflavone CYP1A2 inhibitor; format: ADME
Outline: (§2)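 Pooled HLMs in 0.1 M phosphate buffer pH 7.4 with 1 mM β-NADPH, 3.3 mM MgCl2 and the selective inhibitor were preincubated 3 min at 37°C in a shaking water bath. 17-DMAG (1 µM final) was then added and incubated 20 min at 37°C, with parallel no-inhibitor controls. M1, M2, M3, M4 and M6 were quantified by LC-MS/MS MRM. Inhibition was taken as the ratio of metabolite formed with versus without inhibitor.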

Liver microsome [4] = test: Drug level in human liver microsomes treated with 1 uM 17-DMAG by liquid chromatography-tandem mass spectrometry in presence of 1 uM tranylcypromine CYP2A6 inhibitor; format: ADME; outline: as §2
Liver microsome [5] = test: Drug level in human liver microsomes treated with 1 uM 17-DMAG by liquid chromatography-tandem mass spectrometry in presence of 1 uM quercetin CYP2C8 inhibitor; format: ADME; outline: as §2
Liver microsome [6] = test: Drug level in human liver microsomes treated with 1 uM 17-DMAGby liquid chromatography-tandem mass spectrometry in presence of 1 uM sulfaphenazole CYP2C9 inhibitor; format: ADME; outline: as §2
Liver microsome [7] = test: Drug level in human liver microsomes treated with 1 uM 17-DMAG by liquid chromatography-tandem mass spectrometry in presence of 10 uM ticlopidine CYP2B6 inhibitor; format: ADME; outline: as §2
Liver microsome [8] = test: Drug level in human liver microsomes treated with 1 uM 17-DMAG by liquid chromatography-tandem mass spectrometry in presence of 1 uM quinidine CYP2D6 inhibitor; format: ADME; outline: as §2
Liver microsome [9] = test: Drug level in human liver microsomes treated with 1 uM 17-DMAG by liquid chromatography-tandem mass spectrometry in presence of 10 uM diethyldithiocarbamate CYP2E1 inhibitor; format: ADME; outline: as §2
Cytochrome P450 3A4 = Cytochrome P450 3A4 (Homo sapiens, UniProt P08684); test: Drug level assessed as human recombinant CYP3A4-mediated oxidative metabolism treated with 1 uM 17-DMAG after 30 mins by liquid chromatography-tandem mass spectrometry; format: ADME; conditions: recombinant enzyme, 0.5 h
Sequence of Cytochrome P450 3A4 (P08684 whole entry): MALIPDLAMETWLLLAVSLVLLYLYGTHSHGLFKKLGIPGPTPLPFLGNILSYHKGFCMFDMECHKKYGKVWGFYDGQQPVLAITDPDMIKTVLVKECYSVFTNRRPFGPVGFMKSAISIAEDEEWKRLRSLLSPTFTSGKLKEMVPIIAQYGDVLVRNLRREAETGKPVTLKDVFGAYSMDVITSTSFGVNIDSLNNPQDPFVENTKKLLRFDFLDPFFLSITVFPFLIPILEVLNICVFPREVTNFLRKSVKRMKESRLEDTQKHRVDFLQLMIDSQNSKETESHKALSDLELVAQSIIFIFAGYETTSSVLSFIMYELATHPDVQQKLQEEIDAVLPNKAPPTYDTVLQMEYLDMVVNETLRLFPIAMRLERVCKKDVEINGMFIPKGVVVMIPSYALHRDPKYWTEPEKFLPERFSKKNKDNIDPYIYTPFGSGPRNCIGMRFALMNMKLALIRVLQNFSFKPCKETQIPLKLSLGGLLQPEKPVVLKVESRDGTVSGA
Outline: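 Recombinant human P450 (E. coli-expressed, coexpressed with cytochrome b5), 20 pmol per 200 µl incubation with 0.2 mg reduced β-NADPH and 3.3 mM MgCl2 in 0.1 M phosphate buffer pH 7.4. Preincubated at 37°C in a shaking water bath, then 1 µM 17-DMAG added. E. coli control microsomes lacking P450 cDNA served as negative control. Metabolite (M1–M4, M6) formation rates were read by LC-MS/MS MRM and expressed as percent of the CYP3A4 rate.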

Liver microsome [10] = test: Drug metabolism in human liver microsomes assessed as (4E,6Z,8S,9S,10E,12S,13R,14S,16R)-19-(2-(dimethylamino)ethylamino)-8,13-dihydroxy-14-methoxy-4,10,12,16-tetramethyl-3,20,22-trioxo-2-azabicyclo[16.3.1]docosa-1(21),4,6,10,18-pentaen-9-yl carbamate formation at 1 uM 17-DMAG by liquid chromatography-tandem mass spectrometry in presence of 1 uM ketoconazole CYP3A inhibitor; format: ADME
[11] = Drug metabolism in human liver microsomes assessed as stability after 2 hrs relative to control by liquid chromatography-tandem mass spectrometry; format: ADME; conditions: read-out: Stability
Outline: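 Pooled human liver microsomes (1 mg/ml) were incubated at 37°C with substrate (5 µM final), 1 mM β-NADPH and 3.3 mM MgCl2 in 0.1 M phosphate buffer, with or without 5 mM reduced GSH. Aliquots were taken from 1 to 120 min and quenched in ice-cold acetonitrile containing internal standard. LC-MS/MS peak-area ratios to internal standard were normalised to the 1-min sample.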

[12] = Drug metabolism in human liver microsomes assessed as stability during first 5 mins relative to control in presence of reduced GSH by liquid chromatography-tandem mass spectrometry; format: ADME; conditions: read-out: Stability; outline: as §1
[13] = Drug metabolism in human liver microsomes assessed as stability after 5 mins relative to control in presence of reduced GSH by liquid chromatography-tandem mass spectrometry; format: ADME; outline: as §1
[14] = Drug metabolism in human liver microsomes assessed as stability after 120 mins relative to control in presence of reduced GSH by liquid chromatography-tandem mass spectrometry; format: ADME; conditions: read-out: Stability; outline: as §1
Liver microsome [15] = test: Drug metabolism in human liver microsomes assessed as 17-(allylamino)-17-demethoxygeldanamycin hydroquinone formation after 1 hr relative to control by liquid chromatography-tandem mass spectrometry; format: ADME; outline: as §1
Liver microsome [16] = test: Drug metabolism in human liver microsomes assessed as stability after 45 mins relative to control by liquid chromatography-tandem mass spectrometry; format: ADME; conditions: 0.75 h; outline: as §1
[17] = Terminal half life in human; format: ADME, organism-based; conditions: in vivo, read-out: beta t1/2 (converted)
Liver microsome [18] = test: Drug metabolism in human liver microsomes assessed as 17-aminogeldanamycin formation at 37 degC in presence of reduced GSH by liquid chromatography-tandem mass spectrometry; format: ADME; conditions: read-out: Km(app)

Retention_time (Liver microsome [2]) [min] | Drug metabolism (Liver microsome [3]) | Drug metabolism (Liver microsome [4]) | Drug metabolism (Liver microsome [5]) | Drug metabolism (Liver microsome [6]) | Drug metabolism (Liver microsome [7]) | Drug metabolism (Liver microsome [8]) | Drug metabolism (Liver microsome [9]) | Drug metabolism (Cytochrome P450 3A4) | SMILES | other results
8.21 | metabolite_detected | metabolite_detected | metabolite_detected | metabolite_detected | metabolite_detected | metabolite_detected | metabolite_detected | metabolite_detected | CO[C@H]1/C=C\C=C(/C)C(=O)NC2=CC(=O)C(NCCN(C)C)=C(C[C@@H](C)C[C@H](OC)[C@H](O)[C@@H](C)/C=C(\CO)[C@@H]1OC(N)=O)C2=O | –
9.04 | metabolite_detected | metabolite_detected | metabolite_detected | metabolite_detected | metabolite_detected | metabolite_detected | metabolite_detected | metabolite_detected | CO[C@H]1/C=C\C=C(/C)C(=O)NC2=CC(=O)C(NC(O)CN(C)C)=C(C[C@@H](C)C[C@H](OC)[C@H](O)[C@@H](C)/C=C(\C)[C@@H]1OC(N)=O)C2=O (some centres not stated) | –
8.4 | – | – | – | – | – | – | – | – | CO[C@H]1/C=C\C=C(/C)C(=O)NC2=CC(=O)C(/N=C/CN(C)C)=C(C[C@@H](C)C[C@H](OC)[C@H](O)[C@@H](C)/C=C(\C)[C@@H]1OC(N)=O)C2=O | –

Further lines, the compound ahead of its results:

SMILES | Retention_time (Liver microsome [2]) [min] | Drug metabolism (Liver microsome [3]) | Drug metabolism (Liver microsome [4]) | Drug metabolism (Liver microsome [5]) | Drug metabolism (Liver microsome [6]) | Drug metabolism (Liver microsome [7]) | Drug metabolism (Liver microsome [8]) | Drug metabolism (Liver microsome [9]) | Drug metabolism (Cytochrome P450 3A4) | other results
COc1c(O)cc2c(O)c1C[C@@H](C)C[C@H](OC)[C@H](O)[C@@H](C)/C=C(\C)[C@H](OC(N)=O)[C@@H](OC)/C=C\C=C(/C)C(=O)N2 | – | – | – | – | – | – | – | – | – | Drug metabolism (Liver microsome [1]): metabolite_detected
CO[C@H]1/C=C\C=C(/C)C(=O)NC2=CC(=O)C(NCCN(C)C)=C(C[C@@H](C)C[C@H](O)[C@H](O)[C@@H](C)/C=C(\C)[C@@H]1OC(N)=O)C2=O | 7.57 | metabolite_detected | metabolite_detected | metabolite_detected | metabolite_detected | metabolite_detected | metabolite_detected | metabolite_detected | metabolite_detected | –
CO[C@H]1C[C@H](C)CC2=C(NCCN(C)C)C(=O)C=C(NC(=O)/C(C)=C/C=C\[C@H](O)[C@@H](OC(N)=O)/C(C)=C/[C@H](C)[C@H]1O)C2=O | 7.13 | metabolite_detected | metabolite_detected | metabolite_detected | metabolite_detected | metabolite_detected | metabolite_detected | metabolite_detected | metabolite_detected | Drug metabolism (Liver microsome [10]): metabolite_not_detected
COC1=C2C[C@@H](C)C[C@H](OC)[C@H](O)[C@@H](C)/C=C(\C)[C@H](OC(N)=O)[C@@H](OC)/C=C\C=C(/C)C(=O)NC(=CC1=O)C2=O [GELDANAMYCIN] | – | – | – | – | – | – | – | – | – | remaining at 2 h [11]: 73%; remaining at 5 min [12]: 75.3%; remaining at 5 min [13]: 75.3%; remaining at 2 h [14]: 46.6%
C=CCNc1c(O)cc2c(O)c1C[C@@H](C)C[C@H](OC)[C@H](O)[C@@H](C)/C=C(\C)[C@H](OC(N)=O)[C@@H](OC)/C=C\C=C(/C)C(=O)N2 [RETASPIMYCIN] | – | – | – | – | – | – | – | – | – | Drug metabolism (Liver microsome [15]): metabolite_not_detected
C=CCNC1=C2C[C@@H](C)C[C@H](OC)[C@H](O)[C@@H](C)/C=C(\C)[C@H](OC(N)=O)[C@@H](OC)/C=C\C=C(/C)C(=O)NC(=CC1=O)C2=O [TANESPIMYCIN] | – | – | – | – | – | – | – | – | – | Stability (Liver microsome [16]): Unstable; half-life [17]: 4 h; Km (Liver microsome [18]): 29.1 µM
